According to ChEMBL document CHEMBL1151461, “Madurahydroxylactone derivatives as dual inhibitors of human immunodeficiency virus type 1 integrase and RNase H” (Antimicrob Agents Chemother, 2008):

Key:
[1] = Inhibition of HIV1 RNase H by FRET high-throughput assay; parameters: species or system Human immunodeficiency virus 1
How it was run: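 3′-fluorescein/5′-DABCYL RNA/DNA hybrid (0.16 nM) preincubated with compound; reaction started with 7.5 nM HIV-1 RNase H, 30 min at room temperature, EDTA quench, fluorescence intensity read. IC50 as mean ± SD of ≥3 independent experiments, or single experiment where footnoted.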

[2] = target: Human immunodeficiency virus type 1 integrase (Human immunodeficiency virus 1, UniProt Q7ZJM1); test: Inhibition of HIV1 recombinant integrase by electrochemiluminescent-based high-throughput strand transfer assay
How it was run: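 Biotinylated, 3′-end-preprocessed donor DNA incubated 30 min at 37°C with 250 nM recombinant integrase; compound added, strand transfer started with ruthenium-labeled duplex target DNA, 60 min at 37°C; electrochemiluminescence read. IC50 as mean ± SD of ≥3 independent experiments, or single experiment where footnoted.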

[3] = system: Human immunodeficiency virus 1; test: Selectivity, ratio of IC50 for HIV1 recombinant integrase to IC50 for HIV1 RNase H
[4] = system: Human immunodeficiency virus 1; test: Selectivity, ratio of IC50 for HIV1 RNase H to IC50 for HIV1 recombinant integrase
How it was run: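 Ratio of the IC50s from two assays run on the same compounds. Integrase: a biotinylated 3′-preprocessed donor DNA was preincubated 30 min at 37°C with 250 nM recombinant HIV-1 integrase. Compound was then added, ruthenium-labelled target DNA started strand transfer, 60 min at 37°C, electrochemiluminescent read-out. RNase H: 0.16 nM 3′-fluorescein/5′-DABCYL RNA/DNA hybrid with 7.5 nM enzyme, 30 min at room temperature, EDTA quench, FRET fluorescence.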

[5] = target: Human immunodeficiency virus type 1 integrase (Human immunodeficiency virus 1) (UniProt Q7ZJM1); test: Selectivity for inhibition of HIV1 recombinant integrase strand transfer activity over 3'-end processing
Human immunodeficiency virus type 1 integrase (Human immunodeficiency virus 1), sequence (Q7ZJM1 as listed by the source): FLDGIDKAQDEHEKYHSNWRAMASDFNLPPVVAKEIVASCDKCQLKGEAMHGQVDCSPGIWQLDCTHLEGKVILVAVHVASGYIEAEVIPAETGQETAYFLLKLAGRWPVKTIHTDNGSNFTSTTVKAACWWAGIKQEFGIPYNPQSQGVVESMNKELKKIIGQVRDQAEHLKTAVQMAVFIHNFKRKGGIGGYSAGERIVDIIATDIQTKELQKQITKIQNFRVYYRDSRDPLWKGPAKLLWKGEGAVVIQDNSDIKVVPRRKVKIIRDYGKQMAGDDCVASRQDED

Human immunodeficiency virus type 1 integrase, sequence (Q7ZJM1 whole entry): as the sequence (Q7ZJM1 as listed by the source) above

Row | IC50 [1] [µM] | IC50 [2] [µM] | Ratio IC50 [3] | fold change (FC) [5] | SMILES | Ratio IC50 [4]
1 | 10.2 | 4.62 |  |  | COc1c2c(c(O)c3c1C(=O)c1c(cc(O)c(C)c1O)C3=O)-c1c(cc3cnn(CC(=O)O)c(=O)c3c1O)CC2 | 
2 | 4.06 | 4.06 |  |  | COc1c2c(c(O)c3c1C(=O)c1c(cc(O)c(C)c1O)C3=O)-c1c(cc3cn[nH]c(=O)c3c1O)CC2 | 
3 | 5.88 | 22 |  |  | COc1c2c(c(O)c3c1C(=O)c1c(cc(O)c(C)c1O)C3=O)-c1c(cc(/C=N/NS(=O)(=O)c3ccc(C)cc3)c(C(=O)O)c1O)CC2 | 
4 | 10.1 | 12.5 |  |  | CO/N=C/c1cc2c(c(O)c1C(=O)O)-c1c(O)c3c(c(OC)c1CC2)C(=O)c1c(cc(O)c(C)c1O)C3=O | 
5 | 8.63 | 6.28 |  |  | COc1c2c(c(O)c3c1C(=O)c1c(cc(O)c(C)c1O)C3=O)-c1c(cc3cnn(CCOC(C)=O)c(=O)c3c1O)CC2 | 
6 | 2.58 | 0.41 |  | 20 | COc1c2c(c(O)c3c1C(=O)c1c(cc(O)c(C)c1O)C3=O)-c1c(cc3cnn(-c4ccccc4)c(=O)c3c1O)CC2 | 100
7 | 1.43 | 200 | 100 |  | COC(=O)Oc1cc2c(c(O)c1C)C(=O)c1c(OC)c3c(c(O)c1C2=O)-c1c(cc2cnn(-c4ccccc4)c(=O)c2c1O)CC3 | 
8 | 8.96 | 6.34 |  |  | CCCn1ncc2cc3c(c(O)c2c1=O)-c1c(O)c2c(c(OC)c1CC3)C(=O)c1c(cc(O)c(C)c1O)C2=O | 
9 | 3.48 | 13.2 |  |  | COc1c2c(c(O)c3c1C(=O)c1c(cc(O)c(C)c1O)C3=O)-c1c(cc(C(=O)O)c(C(=O)O)c1O)CC2 | 
10 | 10.5 | > 333 |  |  | CCCn1ncc2cc3c(c(OC(C)=O)c2c1=O)-c1c(c(OC)c2c(c1OC(C)=O)C(=O)c1cc(OC(C)=O)c(C)c(OC(C)=O)c1C2=O)CC3 | 
11 | 3.1 | 14.6 |  |  | COc1c2c(c(O)c3c1C(=O)c1c(cc(O)c(C)c1O)C3=O)-c1c(cc(/C=N/NC(=O)c3ccccc3)c(C(=O)O)c1O)CC2 | 
12 | 9.11 | 3.45 |  |  | COc1c2c(c(O)c3c1C(=O)c1c(cc(O)c(C)c1O)C3=O)-c1c(cc3cnn(-c4ccc(C(=O)O)cc4)c(=O)c3c1O)CC2 | 
13 | 8.98 | > 333 |  |  | CCCn1ncc2cc3c(c(O)c2c1=O)-c1c(O)c2c(c(OC)c1CC3)C(=O)c1c(cc(OC(=O)OC)c(C)c1OC(C)=O)C2=O | 
14 | 2.11 | 2.67 |  |  | CCOC(=O)Cn1ncc2cc3c(c(O)c2c1=O)-c1c(O)c2c(c(OC)c1CC3)C(=O)c1c(cc(O)c(C)c1O)C2=O | 
15 | 3.14 | > 333 | 100 |  | COc1c2c(c(OC(C)=O)c3c1C(=O)c1c(cc(OC(C)=O)c(C)c1OC(C)=O)C3=O)-c1c(cc3cnn(-c4ccccc4)c(=O)c3c1OC(C)=O)CC2 | 
16 | 0.69 | 122 | > 100 |  | COc1c2c(c(O)c3c1C(=O)c1c(cc(O)c(C)c1O)C3=O)-c1c(cc(/C=N/NC(C)(C)C)c(C(=O)O)c1O)CC2 | 
17 | 5.65 | 3.15 |  |  | COc1c2c(c(O)c3c1C(=O)c1c(cc(O)c(C)c1O)C3=O)-c1c(cc(/C=N/NC(=N)N)c(C(=O)O)c1O)CC2 | 
18 | 3.54 | 6.09 |  |  | COc1c2c(c(O)c3c1C(=O)c1c(cc(O)c(C)c1O)C3=O)-c1c(cc(/C=N/NC(=O)c3ccccc3O)c(C(=O)O)c1O)CC2 | 
19 | 5.28 | 3.02 |  |  | COc1c2c(c(O)c3c1C(=O)c1c(cc(O)c(C)c1O)C3=O)-c1c(cc3cnn(C(=N)N)c(=O)c3c1O)CC2 | 
20 | 14 | 2.2 |  |  | COc1c2c(c(O)c3c1C(=O)c1c(cc(O)c(C)c1O)C3=O)-c1c(cc(/C=N/Nc3ccc([N+](=O)[O-])cc3)c(C(=O)O)c1O)CC2 | 
21 | 22.4 | 106 |  |  | COc1c2c(c(OCc3ccccc3)c3c1C(=O)c1c(cc(OCc4ccccc4)c(C)c1OCc1ccccc1)C3=O)-c1c(cc3cnn(CC(=O)O)c(=O)c3c1OCc1ccccc1)CC2 | 
22 | 9.41 | 37 |  |  | COc1c2c(c(O)c3c1C(=O)c1c(cc(O)c(C)c1O)C3=O)-c1c(cc(/C=N/C34CC5CC(CC(C5)C3)C4)c(C(=O)O)c1O)CC2 | 

Row | SMILES | IC50 [1] [µM] | IC50 [2] [µM] | Ratio IC50 [3] | fold change (FC) [5] | Ratio IC50 [4]
23 | COc1c2c(c(O)c3c1C(=O)c1c(cc(O)c(C)c1O)C3=O)-c1c(cc3c(c1O)C(=O)N1c4ccccc4SC31)CC2 (centres undefined) | 0.31 | 96 | 10 |  | 100
24 | COc1c2c(c(O)c3c1C(=O)c1c(cc(O)c(C)c1O)C3=O)-c1c(cc3c(c1O)C(=O)N1C(C(=O)O)CSC31)CC2 (centres undefined) | 15.7 | 20 |  |  | 
25 | COc1c2c(c(O)c3c1C(=O)c1c(cc(O)c(C)c1O)C3=O)-c1c(cc(C3NCc4ccccc4N3)c(C(=O)O)c1O)CC2 (centres undefined) | 5.86 | 40 |  |  | 
26 | COc1c2c(c(O)c3c1C(=O)c1c(cc(O)c(C)c1O)C3=O)-c1c(cc3c(c1O)C(=O)N1CCCNC31)CC2 (centres undefined) | 7.16 | 56 |  |  | 
27 | COc1c2c(c(O)c3c1C(=O)c1c(cc(O)c(C)c1O)C3=O)-c1c(cc3c(c1O)C(=O)N1c4ccccc4CNC31)CC2 (centres undefined) | 0.78 | 108 | 100 |  | 
28 | COc1c2c(c(O)c3c1C(=O)c1c(cc(O)c(C)c1O)C3=O)-c1c(cc3c(c1O)C(=O)N(N(C)C)C3O)CC2 (centres undefined) | 6.97 | 7.7 |  |  | 
